# Results taken from ChEMBL document CHEMBL5236602, “Synthesis and Characterization of NUC-7738, an Aryloxy Phosphoramidate of 3'-Deoxyadenosine, as a Potential Anticancer Agent” (J Med Chem, 2022).
# The source made the active and inactive calls. No cut-off for these calls is given here.
# Assays:
# THP-1 = assay: Cytotoxicity against human THP-1 cells assessed as maximum cell growth inhibition incubated for 72 hrs by MTS assay relative to control; type: functional
# How it was run: (§1)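 Cells from the 20-line panel were seeded the day before dosing, then exposed to compound for 72 h. MTS was added, followed by 4 h at 37 °C, and absorbance was read. Nine serial 3.16-fold dilutions were tested, top 198 μM, in duplicate. MI% is the maximum inhibitory effect across the tested concentration range.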
# Jurkat = assay: Cytotoxicity against human Jurkat cells assessed as maximum cell growth inhibition incubated for 72 hrs by MTS assay relative to control; type: functional; how it was run: as §1
# [1] = Cytotoxicity against human HS 445 cells assessed as cell death incubated for 72 hrs by MTS assay; type: functional; conditions: read-out: LC50 (the source's name)
# How it was run: (§2)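 Contracted MTS assay. Cells seeded the day before treatment and exposed 72 h to nine serial concentrations (3.16-fold steps, top 198 μM), tested in duplicate. MTS added, then 4 h at 37 °C and absorbance read. LC50 is the concentration killing 50% of cells. MI% is the maximum inhibition over the tested range.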
# RL = assay: Cytotoxicity against human RL cells assessed as cell death incubated for 72 hrs by MTS assay; type: functional; conditions: read-out: LC50 (the source's name); how it was run: as §2
# HT-29 = assay: Cytotoxicity against human HT-29 cells assessed as cell death incubated for 72 hrs by MTS assay; type: functional; conditions: read-out: LC50 (the source's name); how it was run: as §2
# Leukemic stem cell = assay: Cytotoxicity against human leukemic stem cells (Lin-/CD34+/CD38-/CD123+) in myeloid leukemia cell line KG-1a assessed as reduction in LSC population at >1 uM incubated for 72 hrs
# [2] = Prodrug conversion in human RL cells assessed as fold increase in 3'-dATP level at 50 uM incubated for 2 hrs by LC-MS/MS analysis relative to 3'-Deoxyadenosine; type: ADME, cell-based
# MIA PaCa-2 [3] = assay: Cytotoxicity against human MIA PaCa-2 cells assessed as cell death incubated for 72 hrs by MTS assay; type: functional; conditions: read-out: LC50 (the source's name); how it was run: as §2
# BXPC-3 = assay: Cytotoxicity against human BXPC-3 cells assessed as maximum cell growth inhibition incubated for 72 hrs by MTS assay relative to control; type: functional; how it was run: as §1
# MIA PaCa-2 [4] = assay: Cytotoxicity against human MIA PaCa-2 cells assessed as maximum cell growth inhibition incubated for 72 hrs by MTS assay relative to control; type: functional; how it was run: as §1
# [5] = Cytotoxicity against human HS 445 cells assessed as maximum cell growth inhibition incubated for 72 hrs by MTS assay relative to control; type: functional; how it was run: as §1
# CCRF-CEM [6] = assay: Cytotoxicity against human CCRF-CEM cells assessed as maximum cell growth inhibition incubated for 72 hrs by MTS assay relative to control; type: functional; how it was run: as §1
# MV4-11 = assay: Cytotoxicity against human MV4-11 cells assessed as cell death incubated for 72 hrs by MTS assay; type: functional; conditions: read-out: LC50 (the source's name); how it was run: as §2
# CCRF-CEM [7] = assay: Cytotoxicity against human CCRF-CEM cells assessed as cell death incubated for 72 hrs by MTS assay; type: functional; conditions: read-out: LC50 (the source's name); how it was run: as §2
# KG-1 = assay: Cytotoxicity against human KG-1 cells assessed as cell death incubated for 72 hrs by MTS assay; type: functional; how it was run: as §2
smiles,measurement,setting,value
C[C@@H](NP(=O)(OC[C@@H]1C[C@@H](O)[C@H](n2cnc3c(N)ncnc32)O1)Oc1cccc2ccccc12)C(=O)OCc1ccccc1 (stereo not given in full),Imax,THP-1,99%
same,Imax,Jurkat,100%
same,CC50,[1],10.2 µM
same,CC50,RL,1.68 µM
same,CC50,HT-29,7.52 µM
same,Activity,Leukemic stem cell,inactive
same,fold change (FC),[2],3
same,CC50,MIA PaCa-2 [3],3.73 µM
same,Imax,BXPC-3,90%
same,Imax,MIA PaCa-2 [4],98%
same,Imax,[5],96%
same,Imax,CCRF-CEM [6],100%
same,CC50,MV4-11,1.48 µM
same,CC50,CCRF-CEM [7],1.17 µM
same,LC50,KG-1,11.03 µM
